EP2 antag: inhibitors of human EP2 prostaglandin E2 receptor; C6 glioma cells expressing human EP2, cAMP TR-FRET; cells stimulated with saturating PGE2; inhibition, % at 25 µM; 0.52% of 260,000 active;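 active means percent inhibition above 40 after rounding to a whole number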;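 further: rat C6 glioma host cells with rolipram phosphodiesterase inhibitor present; the protocol text gives 20 µM as final concentration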
Target sequence (P43116 whole entry, looked up): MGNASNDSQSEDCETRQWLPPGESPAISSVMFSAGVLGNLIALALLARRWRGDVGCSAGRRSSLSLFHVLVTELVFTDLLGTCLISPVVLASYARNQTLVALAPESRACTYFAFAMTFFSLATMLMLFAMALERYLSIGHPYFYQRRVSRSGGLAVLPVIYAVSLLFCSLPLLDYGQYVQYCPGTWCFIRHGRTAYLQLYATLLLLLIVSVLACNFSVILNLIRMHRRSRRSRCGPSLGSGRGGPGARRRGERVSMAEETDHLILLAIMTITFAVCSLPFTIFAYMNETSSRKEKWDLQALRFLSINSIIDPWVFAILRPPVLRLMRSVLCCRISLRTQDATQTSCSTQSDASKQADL
EP2 mod: EP2 receptor (human) modulation. EP2-expressing cells, cAMP HTRF FRET, PGE2 co-stimulation. induction, % at 25 µM. 0.83% of 260,000 active;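 active means compounds whose cAMP rise, as percent of the full-agonist control response, exceeds 60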;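 further: rat C6 glioma line stably carrying human EP2 under a CMV promoter; the protocol text gives 20 µM as final concentration; 100% = response of wells given 1 µM PGE2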
OX1R antag-1: human HCRTR1 antagonism. O43613. CHO/OX1R cells, Fluo-8 calcium fluorescence, orexin A. inhibition, % at 5 µM. 0.43% of 330,000 active;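 active means inhibition above its plate's threshold, mean inhibition of all tested compounds on the plate plus 3 SD, cut at about 37% in these data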;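 further: 0% = orexin A challenge wells and 100% = SB-334867-A antagonist wells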
GPR7 antag: antagonists of human GPR7 (neuropeptides B/W receptor 1); GPR7-expressing cells, fluorescence antagonist assay; 1.1% of 290,000 active; inhibition, % at 4.4 µM; P48145; in the data active means inhibition above about 16%, passing the limit was not always enough;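 further: cells stimulated with the agonist NPW; 0% = agonist with vehicle and 100% = vehicle without agonist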
Target sequence (P48145 whole entry, looked up): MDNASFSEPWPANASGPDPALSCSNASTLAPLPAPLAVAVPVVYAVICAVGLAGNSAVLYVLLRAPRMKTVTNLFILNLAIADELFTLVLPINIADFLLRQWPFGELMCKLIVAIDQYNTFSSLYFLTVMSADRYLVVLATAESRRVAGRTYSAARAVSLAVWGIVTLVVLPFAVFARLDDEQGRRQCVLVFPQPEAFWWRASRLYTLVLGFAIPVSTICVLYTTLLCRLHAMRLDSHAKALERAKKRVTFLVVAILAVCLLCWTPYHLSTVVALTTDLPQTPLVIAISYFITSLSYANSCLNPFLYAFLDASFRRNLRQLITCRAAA
OX1R antag-2: blocks the human orexin 1 receptor | OX1R-expressing cells, FRET antagonist read-out | inhibition, % at 6.6 µM | 1.8% of 330,000 active; in the data active means inhibition mostly above about 38%, no sharp cut-off; inactive means mostly below about 40%;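 further: 0% = agonist challenge alone and 100% = reference antagonist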
CHO parental Ca: counter-screen: ATP calcium response change in parental CHO cells. parental CHO-K1, ATP-induced calcium, Fluo-8 fluorescence. inhibition, % at 5.6 µM. 0.63% of 330,000 active. AID 463079;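 active means inhibition above that plate's mean sample inhibition plus 3 SD, cut at about 26% in these data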;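 further: 0% = ATP-challenged DMSO wells and 100% = DMSO wells without ATP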
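Measured by: calcium-sensitive Fluo-8 fluorescence / Test system: CHO parental line / Controls: ATP-challenged DMSO wells low, unchallenged DMSO wells high / Measure: % inhibition / Compound: single nominal dose of 5.6 µM per compound / Replicates: single well per compound, no replicates / Reagent: ATP as calcium-mobilizing challenge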
OX1R HTRF conf: confirmation of human orexin 1 receptor antagonists, HTRF format. OX1R-expressing cells, HTRF antagonist assay. shares compounds with OX1R antag-2. 49% of 1,800 active. AID 492964. inhibition, % at 6.6 µM; in the data active means inhibition above about 55%;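 further: CHO cells expressing OX1R stimulated with orexin A at about EC80; 0% = agonist challenge alone and 100% = reference antagonist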
CHO-K1 HTRF: counter-screen: parental CHO-K1 HTRF response. AID 493232. parental CHO-K1 cells, HTRF counterscreen. shares compounds with OX1R antag-2. inhibition, % at 6.6 µM. 48% of 1,800 active; in the data active means inhibition above about 17%;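 further: 0% = agonist challenge with vehicle and 100% = vehicle alone without agonist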
* = called active by the depositor; . = no result given; + = active, no number. Only some compounds are listed: those with a hit (about 3.7% of all), similar ones and a draw of the others.

SMILES	EP2 antag	EP2 mod	OX1R antag-1	GPR7 antag	OX1R antag-2	CHO parental Ca	OX1R HTRF conf	CHO-K1 HTRF
Cc1ccc(-n2c3nc(=O)[nH]c(=O)c-3cc3cc([N+](=O)[O-])ccc32)cc1	5.2	-17.3	-6.0	7.0	84.5*	-12.5	56.0*	65.0*
CC(C)Cn1c(N)c(C(=O)COC(=O)c2cnccn2)c(=O)n(C)c1=O	.	.	14.7	.	9.0	3.5	.	.
CC(=O)N(C)C1=C(O)c2ccccc2C(=O)C1=O	11.7	7.3	-7.4	-4.8	83.4*	-2.1	51.3	93.5*
C=CCN=C1CC(C)(C)CC(=O)/C1=C(\O)c1ccccc1	6.1	2.6	-1.3	-5.4	3.2	0.6	.	.
O=C(N/N=C/c1cccc2ccccc12)C(=O)N1CCCC1	.	.	-16.5	-5.6	4.9	-9.3	.	.
Cn1c2ccccc2c2cc(/C=N/NC(=O)c3ccc(N)cc3)ccc21	.	.	23.2	4.3	88.4*	-29.7	87.9*	7.5
NS(=O)(=O)c1ccc(O)c(NC(=O)c2ccc([N+](=O)[O-])o2)c1	4.0	16.0	-11.9	-13.4	125.2*	-8.4	47.8	60.9*
Cc1ccc(S(=O)(=O)Nc2cccc(C(=O)NCC(c3ccco3)N(C)C)c2)cc1F (stereo unspecified)	.	.	-30.4	.	13.8	-29.7	.	.
CCNc1ccccc1C(=O)O	12.1	-22.4	-5.1	-16.8	16.4	-6.9	.	.
O=C(Nc1cccc(/C=C/c2ccccn2)c1)c1cc(Cl)ccn1	.	.	-12.7	-7.9	80.1*	-8.8	84.9*	12.0
CCOc1ccc(C(C)NC(=O)c2cc(=O)[nH]c3ccccc23)cc1OCC (stereo unspecified)	.	.	-2.7	-18.1	10.2	-9.6	.	.
CC(CC1C(C#N)=C(N)SC(N)=C1C#N)c1ccccc1 (stereo unspecified)	15.9	-29.5	8.2	1.3	87.7*	9.1	23.5	1.6
COc1cc2oc(=O)ccc2cc1[C@H](O)[C@@H](O)C(C)(C)O	.	.	-14.0	.	7.4	-4.0	.	.
O=C(COc1ccc2ccc(=O)oc2c1)N1CCN(c2ccccc2)CC1	9.2	-35.6	-16.0	-10.2	14.4	-13.7	.	.
Cc1ccc(OCC(=O)N2N=C(c3cccnc3)CC2(O)C(F)(F)F)cc1C (stereo unspecified)	20.6	-6.4	-11.9	10.1	19.8	-6.9	.	.
c1cnc(Oc2ccc3oc4ccccc4c3c2)nc1	7.2	-36.2	-19.3	6.9	22.9	-3.9	.	.
CCOc1ccc(-c2nnc(-c3cccs3)o2)cc1	10.1	2.2	-25.1	-4.5	20.7	-12.4	.	.
O=C(CCNS(=O)(=O)c1cccc2nsnc12)N1CCc2ccccc21	6.7	0.2	-20.4	-7.7	94.7*	-20.8	26.0	21.6*
NS(=O)(=O)c1ccc(NN=C2CCN(Cc3ccccc3)CC2)c([N+](=O)[O-])c1	10.0	-40.9	8.0	-11.0	82.7*	-2.7	19.0	7.3
O=C(Nc1cc(Cl)ccc1N1CCOCC1)c1cc2ccccc2oc1=O	15.7	6.2	.	.	.	.	.	.
O=C(COC(=O)c1ccccc1[N+](=O)[O-])Nc1cccnc1Cl	.	.	-4.4	.	21.1	-7.1	.	.
N#Cc1cc2c(=O)n3ccccc3nc2n(Cc2ccco2)c1=NC(=O)c1ccco1	3.4	14.1	-15.7	-10.6	77.1*	-10.6	47.1	42.5*
Nc1ccc2c(c1)C(=O)C(=O)c1ccccc1-2	29.6	7.1	-0.8	-10.6	+	-16.8	82.7*	41.3*
CC(=O)Nc1cccc(-c2nc3ccccc3o2)c1	.	.	24.6	-6.7	80.2*	-11.3	65.9*	1.3
CC(=O)Nc1ccc2nc3ccccc3nc2c1	11.7	-24.9	-4.8	-8.8	133.9*	-2.8	109.7*	64.9*
SMILES	EP2 antag	EP2 mod	OX1R antag-1	GPR7 antag	OX1R antag-2	CHO parental Ca	OX1R HTRF conf	CHO-K1 HTRF
CC(=O)Nc1ccccc1Sc1ccccc1	6.0	19.7	-12.7	-16.6	9.8	-11.6	.	.
Cn1nnnc1Sc1ccc(C(=O)O)cc1[N+](=O)[O-]	9.1	-13.3	-9.3	-17.0	90.4*	-4.9	37.3	54.2*
Cc1ccc(NC(=O)c2oc3ccccc3c2C)nc1	.	.	13.9	-9.4	84.3*	-11.8	78.7*	2.5
COCCCn1c(=N)c(C(N)=S)cc2c(=O)n3cccc(C)c3nc21	.	.	-10.3	.	81.6*	-28.1	38.7	48.8*
CC(=O)NN1C(=O)c2ccc3c4c(ccc(c24)C1=O)C(=O)N(NC(C)=O)C3=O	.	.	-14.8	9.8	83.2*	-3.0	69.1*	174.1*
Cc1cc(Cl)ccc1OCC(=O)N1CC(C)CC(C)C1 (stereo unspecified)	6.7	15.5	-41.5	10.2	10.3	-25.9	.	.
CCCC(=O)Nc1ccc(-c2cn3cccnc3n2)cc1	.	.	-4.8	-11.0	19.2	-1.3	.	.
COc1ccc([C@@H]2CC=C(C(=O)O)[C@H](c3cccc(Cl)c3)N2S(=O)(=O)c2ccccc2C)cc1	.	.	14.4	.	88.4*	-18.7	91.4*	-0.5
CC(=O)N(/N=C1\Sc2ccccc2C1=O)c1ccc(C)cc1C	15.1	45.5	-14.5	6.6	56.5	-9.2	.	.
COc1cc(OC)cc(C(=O)Nc2cccc3cccnc23)c1	.	.	-2.8	4.7	80.7*	-12.2	75.2*	6.5
O=C1C(=O)N(CCN2CCOCC2)C(c2ccccn2)/C1=C(/O)c1ccccc1 (stereo unspecified)	10.8	30.6	-5.4	-15.6	178.5*	-6.6	26.4	36.0*
Cc1cc2[nH]c(=O)c(=O)[nH]c2cc1S(=O)(=O)NCc1ccccc1	.	.	-1.7	-1.1	13.5	0.7	.	.
COc1ccc(Cl)cc1N(C(=O)c1ccco1)C(C(=O)NC1CCCC1)c1ccncc1 (stereo unspecified)	.	.	-10.3	17.4	2.9	-18.2	.	.
CCOC(=O)c1c(C)oc2c1c1c(c3ccccc32)OCN(Cc2ccccn2)C1	11.6	7.2	-5.3	-12.8	83.9*	-18.2	14.1	4.3
CC(C)c1cc[n+](-c2nc([O-])sc2C=O)cc1	9.1	10.2	-0.1	-0.4	98.2*	6.9	43.1	63.7*
O=[N+]([O-])c1ccc2nnn(O)c2c1	8.1	0.4	-13.2	-7.0	90.9*	-7.8	30.9	46.4*
N=c1c(C(=O)NCc2ccccc2)cc2c(=O)n3ccccc3nc2n1Cc1ccco1	10.8	-16.8	-16.4	0.9	78.0*	-25.1	32.0	11.4
O=C(O)/C=C/C(=O)Nc1ccc2c(c1)C(=O)c1ccccc1C2=O	9.1	-6.6	-2.9	-12.7	82.7*	-4.7	41.0	49.9*
CCS(=O)(=O)NCC(c1ccco1)N1CCN(c2ccccc2)CC1 (stereo unspecified)	1.2	2.5	-7.5	-2.0	7.9	-2.6	.	.
CCc1nnc(SCC(=O)Nc2nccs2)n1CC	.	.	-3.0	-13.7	9.2	-2.2	.	.

Source: PubChem (several laboratories)
